Screening results (PubChem)
The full list was thinned out, with hits kept by preference.
UPR XBP1 act: activators of adaptive arm of unfolded protein response (XBP1); CHO-XBP1 luciferase reporter, IRE1-XBP1 UPR activation, luminescence; percent of tunicamycin response, DMSO as zero; AID 463104; activation, % at 20 µM; 330,000 tested, 0.33% active;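 active = versus positive control, 20 µM dose yields 30% or more activation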;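 note: 100% = tunicamycin at 10 µg/mL and 0% = DMSO only wells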
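Material – CHO cell line with stable XBP1 luciferase reporter · Buffer or medium – F12 plus 10% FBS · Compound – single point, 20 µM final compound, 1% DMSO · Schedule – 16-18 h cell attachment at 37 °C, then 6 h compound exposure · Signal – Steady-Glo luminescence read · Benchmarks – high control tunicamycin 10 µg/mL final, low control DMSO vehicle only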
V-ATPase pHluor: regulators of yeast V-ATPase proton transport. 350,000 tested, 0.37% active. response, % at 10 µM. S. cerevisiae, pHLuorin cytosolic pH fluorescence. AID 504577; in the data active = response mostly above about 7.3%, no sharp cut-off; inactive = mostly below about 5.4%; note: actives read high
CHOP inhibitor: blocks CHOP induction under ER stress; 220,000 tested, 3.8% active; CHO-K1 CHOP-promoter luciferase, tunicamycin-induced, 15-18 h; inhibition, % at 10 µM;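 active = compounds that reduced the stress-induced luciferase reporter signal by more than about 70% of percent inhibition, limit read from the data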;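 note: 0% = tunicamycin plus vehicle and 100% = wells without tunicamycin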
Tb MetRS inh: Trypanosoma brucei MetRS inhibition; purified T. brucei MetRS, ATP depletion, Kinase-Glo luminescence; inhibition, % at 11.9 µM; 360,000 tested, 0.4% active; AID 624268;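 active = inhibition above a per-plate cutoff of the control wells' mean inhibition plus 3 SD, cut at about 5.5% in these data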;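 note: 0% = DMSO wells median and 100% = median of wells with control inhibitor compound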
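Dosing: 11.9 µM compound single dose, 0.9% DMSO; Assay system: purified T. brucei MetRS enzyme; Measured by: Kinase-Glo luciferase luminescence reporting remaining unconsumed ATP; Schedule: 15 min plus 2 h at 25 °C.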
UPR CHOP act: apoptotic UPR (CHOP) activation; CHO-CHOP luciferase reporter, luminescence; percent of tunicamycin response over DMSO baseline; 330,000 tested, 0.34% active; activation, % at 10 µM; AID 449763;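 active = at 10 µM dose, activation of 40% or more, normalized to positive control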;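 note: 100% = tunicamycin at 10 µg/mL and 0% = DMSO alone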
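System: CHO CHOP reporter cells. Amount: 500 cells per well. Buffer or medium: F12 medium, 10% FBS. Compound dosing: one dose, 10 µM in 0.5% DMSO. Incubation: 6 h compound exposure at 37 °C after overnight seeding. Technique: Steady-Glo luciferase luminescence. Benchmarks: tunicamycin and DMSO controls.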
The depositor's hits bear a star; · = not tested or not shown.

SMILES | UPR XBP1 act | V-ATPase pHluor | CHOP inhibitor | Tb MetRS inh | UPR CHOP act
C[C@@H]1CCCCO[C@@H](CN(C)S(C)(=O)=O)[C@@H](C)CN([C@H](C)CO)C(=O)c2cc(N(C)C)ccc2O1 | · | -1 | · | 0 | ·
Cc1cc(=O)oc2cc(OCC(=O)Nc3c(C)n(C)n(-c4ccccc4)c3=O)c(Cl)cc12 | -2 | -7 | · | 0 | -1
Cc1ccc(S(=O)(=O)CCC(=O)c2cccc([N+](=O)[O-])c2)cc1 | -3 | 28* | · | 0 | 1
CCc1nnc(N/N=C/c2ccc(N3CCC(C)CC3)c([N+](=O)[O-])c2)n1N | 9 | 16* | 29 | 0 | 1
COc1ccc(C(=O)OCC(=O)N2CCN(S(=O)(=O)c3ccc(C)cc3)CC2)cc1[N+](=O)[O-] | · | 1 | · | 0 | ·
O=C(Nc1ccc2ccccc2n1)Nc1cccs1 | -2 | 1 | 70 | 0 | 1
Cc1ccc2sc(N(CCCN(C)C)C(=O)c3ccc(Br)s3)nc2c1C | 4 | 6 | 69 | 0 | 2
Brc1ccc(Oc2nsnc2N2CCOCC2)cc1 | -2 | -2 | 84* | 0 | 1
COCCn1c(SCC(=O)Nc2cc(C)on2)nnc1C(C)C | 2 | 1 | · | -1 | 1
N#CC1=C(N)NC(SCc2ccc(Br)cc2)=C(C#N)C12CCCCC2 | 1 | 1 | 93* | 1 | -2
Cc1ccccc1-c1nnc(NC(=O)c2cc3ccccc3oc2=O)s1 | · | · | -6 | · | ·
CCCc1nc(SCC(=O)Nc2cc(Cl)ccc2OC)c2c(=O)n(C)c(=O)n(C)c2n1 | 3 | · | 79* | · | 0
CN(CC(=O)Nc1cccc(C(F)(F)F)c1)C1=NS(=O)(=O)c2ccccc21 | -3 | 13* | · | 1 | 0
CCCCNC(=O)C1C(c2ccccc2)=Nc2ccccc2N1C(=O)c1ccc(C)cc1 (stereo not drawn) | · | · | · | 0 | ·
CCN(CC)CCn1c2c(c(SCC(=O)NCc3ccccc3)nc1=O)CCC2 | -1 | -7 | · | 0 | 1
CCOC(=O)N1CCN(Cc2nc(N)nc(Nc3ccc(Oc4ccccc4)cc3)n2)CC1 | -3 | 7 | 74* | -2 | 0
CCCCNC(=S)N(C)/N=C/c1ccccc1F | -4 | -2 | 77* | 0 | 0
CCOC(=O)c1sc(NC(=S)NC(=O)C2CCCC2)cc1C | 0 | -2 | 64 | 0 | 1
CCCCCC(O)(CCCCC)C(=O)NNc1ccccc1 | -6 | -1 | 91* | -1 | -1
COc1ccc(CN2CCOCCOCCOCC2)cc1 | -2 | 14* | -3 | 0 | 0
O=C(C1CCN(S(=O)(=O)c2cnc[nH]2)CC1)N1CCN(c2ccc([N+](=O)[O-])cc2)CC1 | -4 | 1 | · | 0 | 1
CC(O)(C#CCN1CCCCC1)c1ccccc1 (stereo not drawn) | -1 | 0 | 16 | -1 | 0
O=Nc1c(O)n(Cc2ccc(Cl)cc2Cl)c2ccccc12 | -2 | -4 | 87* | 0 | 1
CC(C)Cc1n[nH]c(=O)[nH]1 | -1 | 0 | 83* | -1 | 0
Cc1nn(-c2ccccc2)c(Cl)c1C(=O)NC1CCCCC1 | -2 | 1 | 3 | -1 | 1
SMILES | UPR XBP1 act | V-ATPase pHluor | CHOP inhibitor | Tb MetRS inh | UPR CHOP act
CC1=CC(=O)C(C(C)C)=C/C1=N/OS(=O)(=O)c1ccccc1 | -8 | 5 | 106* | -1 | -9
O=C(CCc1ccccc1)N/N=C/c1cc(Br)ccc1O | 0 | -4 | 76* | 0 | 1
O=C(Nc1ccccc1SC(=O)c1ccccc1)c1ccccc1 | · | -2 | · | 0 | ·
Cn1c(=NC(=O)c2ccco2)sc2ccccc21 | -5 | -3 | 19 | -1 | 2
Cc1sc2ncnc(N3CCN(CCOc4ccc(Cl)cc4)CC3)c2c1C | -2 | 0 | 92* | -1 | 5
C[C@@H](NC(=O)c1nc[nH]c1C(=O)NCC(=O)OCc1ccccc1)c1ccccc1 | 0 | 0 | · | 0 | -2
c1ccc(-c2nnc(-c3c[nH]c4ccccc34)nc2-c2ccccc2)cc1 | 10 | -4 | -15 | -1 | 4
COCCn1cnnc1SCC(=O)Nc1ccc(Br)cc1F | -1 | 0 | -12 | -1 | -2
O=C(COc1ccccc1)Nc1cccc(-c2nc3cc4ccccc4cc3[nH]2)c1 | 19 | -8 | 71* | -2 | 11
O=C(c1ccc2c(=O)n3c(nc2c1)CCC3)N1CCN(S(=O)(=O)c2ccccc2Br)CC1 | · | 0 | · | 0 | ·
Cc1cc(N2CCCC2=O)cc(C)c1S(=O)(=O)NCCOc1ccc(C(C)(C)C)cc1 | 0 | -6 | 78* | -1 | 7
CCCCN(Cc1ccccc1)c1ncnc2nc[nH]c12 | 0 | 1 | 75* | 0 | 5
Cc1cccc(C)c1NC(=O)C(C1CC1)n1c(-c2ccc(C(F)(F)F)cc2)nc2ccccc21 (stereo not drawn) | · | · | · | 0 | ·
CC(C)c1ccc(-c2nc3ccccc3s2)cc1 | -7 | 0 | 93* | 0 | -9
Cc1ccn2c(Nc3ccccc3)c(-c3ccccn3)nc2c1 | 9 | -3 | 84* | -1 | 16
CC(C)Sc1ncnc2c1oc1ccccc12 | 7 | 1 | 75* | -1 | 11
CCCCN(CCCC)S(=O)(=O)c1ccc(NC(=O)Cc2cccs2)cc1 | -3 | -5 | 82* | 0 | -4
CCCC(=O)NC(c1ccco1)c1cc(Cl)c2cccnc2c1O (stereo not drawn) | 0 | -1 | -5 | 0 | -2
C/C(=N/NC(=O)COc1cc(C)ccc1C(C)C)C(=O)O | 0 | -4 | 16 | 0 | 0
CCc1nnc(NC(=O)CSc2nc(-c3ccccc3)nc3ccccc23)s1 | 9 | 1 | 90* | 0 | 1
CC(=O)Nc1ccc(-c2ccnc3c2CC(C)(C(=O)NCc2ccc(N(C)C)cc2)O3)cc1 (stereo not drawn) | · | · | · | 0 | ·
CC(C)(C)c1csc(NC(=O)Cc2cccs2)n1 | 2 | -1 | 4 | -1 | 0
COC(=O)C1=C(Nc2cc(Cl)cc(Cl)c2)CSC1 | -1 | 3 | 17 | 0 | 0
CCN(c1cccc(C)c1)c1nc2ccsc2c(=O)s1 | 1 | -6 | 73* | -1 | -2
N#Cc1ccc(-c2ccc(F)cc2)nc1Oc1ccc(F)cc1 | -2 | 7 | 81* | 0 | -1
COc1cccc(CC(=O)n2nc(N)c3cc4ccc(OC)cc4nc32)c1 | 0 | 5 | 95* | 0 | 1
O=C(/C=C/C=C/c1ccccc1)CC1(O)C(=O)N(CCc2ccccc2)c2ccccc21 (stereo not drawn) | -1 | 4 | 78* | -1 | -1
